Converted amounts (≈) assume the structure as drawn. Structures can show the parent of a compound that is named as a salt. The source made the active and inactive calls. No cut-off for these calls is given here.
Assays:
IMR-90 = test: Cytotoxicity against human IMR-90 cells assessed as cell growth inhibition upto 10 uM measured after 48 hrs by […] reagent based assay; format: functional
Summary of the method: (§1)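 Counterscreen viability assay in HCT116 colorectal cancer cells and IMR90 normal lung fibroblasts, run alongside DNMDP-sensitive lines.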

HCT-116 = test: Cytotoxicity against human HCT-116 cells assessed as cell growth inhibition upto 10 uM measured after 48 hrs by […] reagent based assay; format: functional; summary of the method: as §1
[1] = Inhibition of PDE in human HeLa cells; format: cell-based
[2] = target: High affinity cAMP-specific and IBMX-insensitive 3',5'-cyclic phosphodiesterase 8A (Homo sapiens) (UniProt O60658); test: Inhibition of PDE8A (unknown origin) by 3H-cAMP scintillation proximity assay
Cytochrome P450 2D6 = Cytochrome P450 2D6 (Homo sapiens, UniProt P10635); test: Inhibition of CYP2D6 (unknown origin); format: ADME
Sequence of Cytochrome P450 2D6 (P10635 whole entry): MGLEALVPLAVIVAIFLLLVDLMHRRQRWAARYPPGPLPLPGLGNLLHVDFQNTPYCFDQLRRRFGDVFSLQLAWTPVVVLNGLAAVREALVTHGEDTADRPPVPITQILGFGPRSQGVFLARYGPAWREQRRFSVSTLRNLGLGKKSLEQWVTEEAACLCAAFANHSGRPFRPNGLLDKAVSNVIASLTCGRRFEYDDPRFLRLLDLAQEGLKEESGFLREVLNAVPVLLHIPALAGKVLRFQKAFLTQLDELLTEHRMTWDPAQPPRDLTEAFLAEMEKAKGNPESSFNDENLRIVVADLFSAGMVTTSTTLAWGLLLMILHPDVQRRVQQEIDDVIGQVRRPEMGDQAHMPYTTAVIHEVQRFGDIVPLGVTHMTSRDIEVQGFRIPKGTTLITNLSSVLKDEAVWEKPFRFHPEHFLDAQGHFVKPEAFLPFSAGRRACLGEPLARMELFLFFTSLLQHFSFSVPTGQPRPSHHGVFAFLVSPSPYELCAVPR
Summary of the method: (§2)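 CYP450 inhibition panel covering CYP1A2, 2C8, 2C9, 2D6 and 3A4, with compound tested at high concentrations.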

[3] = target: High affinity cGMP-specific 3',5'-cyclic phosphodiesterase 9A (Homo sapiens) (UniProt O76083); test: Inhibition of PDE9A (unknown origin) by 3H-cAMP scintillation proximity assay
Cytochrome P450 2C9 = Cytochrome P450 2C9 (Homo sapiens, UniProt P11712); test: Inhibition of CYP2C9 (unknown origin); format: ADME; summary of the method: as §2
Sequence of Cytochrome P450 2C9 (P11712 whole entry): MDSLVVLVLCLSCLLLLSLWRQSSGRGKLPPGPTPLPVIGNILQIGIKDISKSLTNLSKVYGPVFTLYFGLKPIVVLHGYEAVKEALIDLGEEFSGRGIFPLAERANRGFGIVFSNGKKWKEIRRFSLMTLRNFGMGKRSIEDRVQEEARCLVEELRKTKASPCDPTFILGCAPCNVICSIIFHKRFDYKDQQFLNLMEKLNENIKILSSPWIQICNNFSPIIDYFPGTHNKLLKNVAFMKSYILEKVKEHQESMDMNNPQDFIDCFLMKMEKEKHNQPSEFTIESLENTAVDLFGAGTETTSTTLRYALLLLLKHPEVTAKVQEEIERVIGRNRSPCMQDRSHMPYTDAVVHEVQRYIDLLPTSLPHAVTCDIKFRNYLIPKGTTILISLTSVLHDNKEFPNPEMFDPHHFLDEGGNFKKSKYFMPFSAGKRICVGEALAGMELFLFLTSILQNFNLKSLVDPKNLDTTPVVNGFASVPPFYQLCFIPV

Homo sapiens = species on record: Homo sapiens; test: Inhibition of PDE1 (unknown origin) by 3H-cAMP scintillation proximity assay
A549 = test: Cytotoxicity against human A549 cells assessed as cell growth inhibition upto 10 uM measured after 3 days by […] reagent based assay; conditions: time 72.0 hrs
HeLa = test: Cytotoxicity against human HeLa cells assessed as cell growth inhibition measured after 48 hrs by […] reagent based assay; format: functional
[4] = target: cGMP-dependent 3',5'-cyclic phosphodiesterase (Homo sapiens) (UniProt O00408); test: Inhibition of PDE2A (unknown origin) by 3H-cAMP scintillation proximity assay
Sequence of cGMP-dependent 3',5'-cyclic phosphodiesterase (Homo sapiens) (O00408 whole entry): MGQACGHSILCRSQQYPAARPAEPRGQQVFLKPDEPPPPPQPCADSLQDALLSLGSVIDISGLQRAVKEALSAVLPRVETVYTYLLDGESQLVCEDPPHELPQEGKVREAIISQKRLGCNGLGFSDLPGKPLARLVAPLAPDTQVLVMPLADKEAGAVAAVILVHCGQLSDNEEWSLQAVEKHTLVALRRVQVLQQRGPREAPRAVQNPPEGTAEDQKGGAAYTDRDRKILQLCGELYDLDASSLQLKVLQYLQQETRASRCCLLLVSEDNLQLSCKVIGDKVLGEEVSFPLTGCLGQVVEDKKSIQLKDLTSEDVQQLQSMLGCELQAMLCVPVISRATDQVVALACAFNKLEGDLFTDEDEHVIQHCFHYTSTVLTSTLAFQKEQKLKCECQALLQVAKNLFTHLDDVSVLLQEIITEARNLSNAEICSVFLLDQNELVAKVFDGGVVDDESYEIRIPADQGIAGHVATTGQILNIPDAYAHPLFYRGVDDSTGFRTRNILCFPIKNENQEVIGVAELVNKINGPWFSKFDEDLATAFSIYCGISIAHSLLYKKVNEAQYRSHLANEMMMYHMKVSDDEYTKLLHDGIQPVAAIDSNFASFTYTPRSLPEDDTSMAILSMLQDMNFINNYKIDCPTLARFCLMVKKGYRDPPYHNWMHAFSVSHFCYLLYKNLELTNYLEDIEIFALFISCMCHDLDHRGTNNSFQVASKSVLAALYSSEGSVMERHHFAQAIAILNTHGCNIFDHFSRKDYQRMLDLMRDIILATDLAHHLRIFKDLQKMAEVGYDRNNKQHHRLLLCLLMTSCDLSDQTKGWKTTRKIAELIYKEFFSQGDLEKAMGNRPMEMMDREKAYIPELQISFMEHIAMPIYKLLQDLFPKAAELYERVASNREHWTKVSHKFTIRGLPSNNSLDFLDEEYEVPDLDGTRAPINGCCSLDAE

[5] = target: Phosphodiesterase 6 (Homo sapiens) (UniProt Q13956+P18545+P35913+O43924+P16499+P51160); test: Inhibition of PDE6 (unknown origin) by 3H-cAMP scintillation proximity assay; format: protein assay
[6] = Permeability across basolateral to apical side in human Caco-2 cells; format: ADME, cell-based; conditions: read-out: permeability
Summary of the method: (§3)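 Caco2 monolayer permeability measured in the apical-to-basolateral and basolateral-to-apical directions, in nm/s. Efflux ratio calculated as B-A over A-B.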

SK-MEL3 [7] = test: Antitumor activity against human SK-MEL3 cells xenografted in NMRI nude mouse assessed as tumor growth inhibition at 10 mg/kg, po administered twice daily for 44 days; format: functional, organism-based; conditions: time 44.0 day
Summary of the method: (§4)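 SK-MEL-3 melanoma cells inoculated subcutaneously into female NMRI nude mice. Oral dosing at 10 or 20 mg/kg twice daily, or 50 mg/kg once daily, with vehicle controls. Tumor area and tumor weight expressed relative to vehicle as T/C_rel.area and T/C_weight.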

[8] = target: Ribonuclease SLFN12 (Homo sapiens) (UniProt Q8IYM2); test: Stabilization of PDE3A/V5-epitope tagged SLFN12 interaction in human HeLa cells at 10 uM incubated for 8 hrs by immunoblotting analysis; format: cell-based
Summary of the method: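 HeLa cells transfected with a plasmid expressing V5-tagged SLFN12, then exposed to 10 µM compound for 8 h. Lysates immunoprecipitated with anti-PDE3A antibody for endogenous PDE3A. Co-precipitated SLFN12-V5 detected by immunoblot with anti-V5 antibody.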

[9] = Toxicity in NMRI nude mouse assessed as tolerance at 20 mg/kg, po administered twice daily for 44 days; format: organism-based; conditions: in vivo, 1056 h, time 44 day
Summary of the method: (§5)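 Female NMRI nude mice carrying subcutaneous SK-MEL-3 xenografts, given the compound orally at 10 or 20 mg/kg twice daily, or 50 mg/kg once daily. Tolerance judged by body weight loss (>10% critical) and toxicities.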

[10] = Permeability across apical to basolateral side in human Caco-2 cells; format: ADME, cell-based; conditions: read-out: permeability; summary of the method: as §3
Cytochrome P450 2C8 = Cytochrome P450 2C8 (Homo sapiens, UniProt P10632); test: Inhibition of CYP2C8 (unknown origin); format: ADME; summary of the method: as §2
Sequence of Cytochrome P450 2C8 (P10632 whole entry): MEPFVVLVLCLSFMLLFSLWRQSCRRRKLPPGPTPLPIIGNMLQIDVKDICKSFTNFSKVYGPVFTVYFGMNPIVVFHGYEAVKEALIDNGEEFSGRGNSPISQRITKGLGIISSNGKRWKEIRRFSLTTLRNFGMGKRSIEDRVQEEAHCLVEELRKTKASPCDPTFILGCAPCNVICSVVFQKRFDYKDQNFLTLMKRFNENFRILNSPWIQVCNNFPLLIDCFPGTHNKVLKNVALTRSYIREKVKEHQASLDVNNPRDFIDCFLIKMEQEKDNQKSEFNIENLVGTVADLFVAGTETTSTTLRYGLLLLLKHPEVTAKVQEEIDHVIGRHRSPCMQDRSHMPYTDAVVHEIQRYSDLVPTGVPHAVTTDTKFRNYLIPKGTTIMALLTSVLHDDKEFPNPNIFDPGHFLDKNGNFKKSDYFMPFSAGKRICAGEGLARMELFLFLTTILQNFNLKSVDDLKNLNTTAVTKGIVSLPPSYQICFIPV

[11] = Selectivity ratio, ratio of IC50 for human PDE3B to EC50 for cytotoxicity against human HeLa cells
SK-MEL3 [12] = test: Antitumor activity against human SK-MEL3 cells xenografted in NMRI nude mouse assessed as tumor growth inhibition by measuring tumor to control ratio at 50 mg/kg, po administered once daily for 44 days; format: functional; conditions: time 44 day; summary of the method: as §4
[13] = Efflux ratio of permeability in human Caco-2 cells; format: ADME, cell-based; summary of the method: as §3
SK-MEL3 [14] = test: Antitumor activity against human SK-MEL3 cells xenografted in NMRI nude mouse assessed as tumor weight by measuring tumor to control ratio at 50 mg/kg, po administered once daily for 44 days; format: functional; conditions: time 44 day; summary of the method: as §4
[15] = Solubility of the compound; format: physicochemical
[16] = Toxicity in NMRI nude mouse assessed as tolerance at 50 mg/kg, po administered once daily for 44 days; format: organism-based; conditions: in vivo, 1056 h, time 44 day; summary of the method: as §5
[17] = target: cGMP-inhibited 3',5'-cyclic phosphodiesterase 3A (Homo sapiens, UniProt Q14432); test: Inhibition of human N-terminal His-GST-tagged recombinant PDE3A (669-end residues) using fluorescent labelled cAMP as substrate
SK-MEL3 [18] = test: Antitumor activity against human SK-MEL3 cells xenografted in NMRI nude mouse assessed as tumor growth inhibition at 50 mg/kg, po administered once daily for 44 days; format: functional, organism-based; conditions: time 44.0 day; summary of the method: as §4
[19] = target: 3',5'-cyclic-AMP phosphodiesterase 7B (Homo sapiens) (UniProt Q9NP56); test: Inhibition of PDE7B (unknown origin) by 3H-cAMP scintillation proximity assay
[20] = target: cGMP-specific 3',5'-cyclic phosphodiesterase (Homo sapiens) (UniProt O76074); test: Inhibition of PDE5 (unknown origin) by 3H-cAMP scintillation proximity assay
[21] = target: 3',5'-cyclic-AMP phosphodiesterase 4B (Homo sapiens) (UniProt Q07343); test: Inhibition of PDE4B (unknown origin) by 3H-cAMP scintillation proximity assay
Sequence of 3',5'-cyclic-AMP phosphodiesterase 4B (Homo sapiens) (Q07343 whole entry): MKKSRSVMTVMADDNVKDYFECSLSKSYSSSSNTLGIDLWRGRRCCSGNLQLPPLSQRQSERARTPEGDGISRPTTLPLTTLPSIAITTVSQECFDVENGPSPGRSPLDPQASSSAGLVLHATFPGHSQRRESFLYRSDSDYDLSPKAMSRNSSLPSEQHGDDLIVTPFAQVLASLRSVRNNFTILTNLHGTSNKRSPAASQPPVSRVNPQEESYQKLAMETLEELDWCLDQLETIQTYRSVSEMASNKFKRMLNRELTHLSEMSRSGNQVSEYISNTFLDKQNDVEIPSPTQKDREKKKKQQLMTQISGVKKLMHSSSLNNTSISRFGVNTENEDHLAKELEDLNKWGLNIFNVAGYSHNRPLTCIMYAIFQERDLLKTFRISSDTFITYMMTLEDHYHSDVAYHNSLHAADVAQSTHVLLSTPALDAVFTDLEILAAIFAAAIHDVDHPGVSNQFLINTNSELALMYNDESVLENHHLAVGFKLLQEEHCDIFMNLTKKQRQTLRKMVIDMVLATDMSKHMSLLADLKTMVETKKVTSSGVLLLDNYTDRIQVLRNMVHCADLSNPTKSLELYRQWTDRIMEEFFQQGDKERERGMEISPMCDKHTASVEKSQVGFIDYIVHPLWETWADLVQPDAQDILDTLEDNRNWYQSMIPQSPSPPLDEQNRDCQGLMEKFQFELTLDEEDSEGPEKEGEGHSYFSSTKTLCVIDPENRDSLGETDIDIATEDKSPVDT

Cytochrome P450 3A4 = Cytochrome P450 3A4 (Homo sapiens, UniProt P08684); test: Inhibition of CYP3A4 (unknown origin); format: ADME; summary of the method: as §2
SK-MEL3 [22] = test: Antitumor activity against human SK-MEL3 cells xenografted in NMRI nude mouse assessed as tumor growth inhibition at 20 mg/kg, po administered twice daily for 44 days; format: functional, organism-based; conditions: time 44.0 day; summary of the method: as §4
[23] = Selectivity ratio, ratio of IC50 for human PDE3A to EC50 for cytotoxicity against human HeLa cells
[24] = Toxicity in NMRI nude mouse assessed as tolerance at 10 mg/kg, po administered twice daily for 44 days; format: organism-based; conditions: in vivo, 1056 h, time 44 day; summary of the method: as §5
SK-MEL3 [25] = test: Cytotoxicity against human SK-MEL3 cells assessed as cell growth inhibition upto 10 uM measured after 48 hrs by […] reagent based assay; format: functional; conditions: SK-MEL3, 48 h
[26] = target: Voltage-gated inwardly rectifying potassium channel KCNH2 (Homo sapiens, UniProt Q12809); test: Binding affinity to hERG (unknown origin); format: toxicity
Sequence of Voltage-gated inwardly rectifying potassium channel KCNH2 (Q12809 whole entry): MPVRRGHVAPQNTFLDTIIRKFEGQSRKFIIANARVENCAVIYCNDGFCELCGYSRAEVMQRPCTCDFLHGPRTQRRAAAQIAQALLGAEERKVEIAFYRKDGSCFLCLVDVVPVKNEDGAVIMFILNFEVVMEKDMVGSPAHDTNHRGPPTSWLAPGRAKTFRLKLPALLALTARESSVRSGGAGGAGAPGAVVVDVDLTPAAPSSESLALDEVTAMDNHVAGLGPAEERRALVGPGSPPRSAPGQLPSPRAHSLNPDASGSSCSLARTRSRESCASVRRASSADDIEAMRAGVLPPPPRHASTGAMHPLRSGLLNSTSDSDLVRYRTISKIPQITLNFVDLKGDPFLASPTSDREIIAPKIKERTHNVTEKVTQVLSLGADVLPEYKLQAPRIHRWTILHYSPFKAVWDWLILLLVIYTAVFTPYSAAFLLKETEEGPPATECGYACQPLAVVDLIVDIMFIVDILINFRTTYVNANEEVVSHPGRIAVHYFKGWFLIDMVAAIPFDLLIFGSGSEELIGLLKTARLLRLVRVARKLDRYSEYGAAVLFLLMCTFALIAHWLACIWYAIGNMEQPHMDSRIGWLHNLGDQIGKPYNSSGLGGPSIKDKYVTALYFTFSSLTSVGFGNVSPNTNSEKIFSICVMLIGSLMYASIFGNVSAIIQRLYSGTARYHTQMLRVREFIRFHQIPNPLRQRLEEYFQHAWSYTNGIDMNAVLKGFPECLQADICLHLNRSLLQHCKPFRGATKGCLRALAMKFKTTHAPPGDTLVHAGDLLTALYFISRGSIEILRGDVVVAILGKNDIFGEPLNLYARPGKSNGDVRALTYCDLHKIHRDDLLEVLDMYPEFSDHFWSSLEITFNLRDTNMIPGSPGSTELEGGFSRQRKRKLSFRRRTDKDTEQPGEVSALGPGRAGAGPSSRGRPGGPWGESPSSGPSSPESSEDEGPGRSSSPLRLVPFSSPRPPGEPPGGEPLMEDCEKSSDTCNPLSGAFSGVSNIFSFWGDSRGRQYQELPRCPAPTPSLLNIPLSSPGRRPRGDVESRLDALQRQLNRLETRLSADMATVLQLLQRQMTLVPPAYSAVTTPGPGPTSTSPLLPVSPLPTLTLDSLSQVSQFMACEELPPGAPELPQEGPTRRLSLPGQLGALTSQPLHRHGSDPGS

Cytochrome P450 1A2 = Cytochrome P450 1A2 (Homo sapiens, UniProt P05177); test: Inhibition of CYP1A2 (unknown origin); format: ADME; summary of the method: as §2
Sequence of Cytochrome P450 1A2 (P05177 whole entry): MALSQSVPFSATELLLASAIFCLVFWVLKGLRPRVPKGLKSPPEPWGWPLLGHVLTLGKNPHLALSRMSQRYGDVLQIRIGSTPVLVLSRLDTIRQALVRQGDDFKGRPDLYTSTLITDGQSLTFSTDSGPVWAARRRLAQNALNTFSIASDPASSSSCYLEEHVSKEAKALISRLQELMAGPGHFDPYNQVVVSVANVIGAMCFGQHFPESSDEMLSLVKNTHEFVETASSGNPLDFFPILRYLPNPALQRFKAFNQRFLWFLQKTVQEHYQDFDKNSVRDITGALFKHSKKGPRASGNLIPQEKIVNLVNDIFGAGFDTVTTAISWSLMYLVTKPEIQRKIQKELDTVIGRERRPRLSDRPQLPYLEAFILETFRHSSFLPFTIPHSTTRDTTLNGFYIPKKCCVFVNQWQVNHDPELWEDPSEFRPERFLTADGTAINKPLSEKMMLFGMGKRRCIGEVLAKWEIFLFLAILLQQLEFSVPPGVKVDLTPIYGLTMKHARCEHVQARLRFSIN

Structure (SMILES): COc1cc2c(cc1OC)-c1c/c(=N\c3c(C)cc(C)cc3C)n(C)c(=O)n1CC2 [TREQUINSIN HYDROCHLORIDE]
- Activity (IMR-90): inactive
- Activity (HCT-116): inactive
- IC50 [1]: 0.25 nM

Structure (SMILES): C[C@@H]1CC(=O)NN=C1c1ccc(N2CCOCC2)c(F)c1
- inhibition [2]: inactive
- inhibition (INH) (Cytochrome P450 2D6): Not Active
- inhibition [3]: inactive
- inhibition (INH) (Cytochrome P450 2C9): Not Active
- inhibition (Homo sapiens): inactive
- Activity (A549): inactive
- EC50 (HeLa): 1.6 nM
- inhibition [4]: inactive
- inhibition [5]: inactive
- Papp B→A [6]: 198 nm/s
- TGI (SK-MEL3 [7]): Active
- Activity [8]: Active
- Activity [9]: Non-Toxic
- Papp A→B [10]: 279 nm/s
- inhibition (INH) (Cytochrome P450 2C8): Not Active
- Ratio IC50/EC50 [11]: 2.4
- T/C (SK-MEL3 [12]): 0.09
- efflux ratio [13]: 0.71
- T/C (SK-MEL3 [14]): 0.16
- Activity (IMR-90): inactive
- solubility [15]: 1000 µM (≈ 291 µg/mL)
- Activity [16]: Non-Toxic
- IC50 [17]: 10 nM
- TGI (SK-MEL3 [18]): Active
- inhibition [19]: inactive
- Activity (HCT-116): inactive
- inhibition [20]: inactive
- inhibition [21]: inactive
- inhibition (INH) (Cytochrome P450 3A4): Not Active
- TGI (SK-MEL3 [22]): Active
- Ratio IC50/EC50 [23]: 2.4
- Activity [24]: Non-Toxic
- EC50 (SK-MEL3 [25]): 1.3 nM
- Activity [26]: Not Active
- inhibition (INH) (Cytochrome P450 1A2): Not Active
